Screening data (PubChem)
HER2 expr 66K: inhibitors of Her2 protein expression, primary screen, SKBR-3 cells, AlphaScreen, 66K library | Receptor tyrosine-protein kinase erbB-2 (Homo sapiens), P04626 | SKBR-3 HER2 protein level, 18-24 h; hits give low values | HER2 level % of control, % at 10 µM | 65,000 tested, 0.69% active | AID 645, 2007;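 active = HER2 level under 5% of the carrier-only control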;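 also: 100% = DMSO carrier and 0% = 500 nM PU-H71 HSP90 inhibitor; lower value means stronger loss of Her2 protein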
Target sequence (P04626 whole entry, looked up): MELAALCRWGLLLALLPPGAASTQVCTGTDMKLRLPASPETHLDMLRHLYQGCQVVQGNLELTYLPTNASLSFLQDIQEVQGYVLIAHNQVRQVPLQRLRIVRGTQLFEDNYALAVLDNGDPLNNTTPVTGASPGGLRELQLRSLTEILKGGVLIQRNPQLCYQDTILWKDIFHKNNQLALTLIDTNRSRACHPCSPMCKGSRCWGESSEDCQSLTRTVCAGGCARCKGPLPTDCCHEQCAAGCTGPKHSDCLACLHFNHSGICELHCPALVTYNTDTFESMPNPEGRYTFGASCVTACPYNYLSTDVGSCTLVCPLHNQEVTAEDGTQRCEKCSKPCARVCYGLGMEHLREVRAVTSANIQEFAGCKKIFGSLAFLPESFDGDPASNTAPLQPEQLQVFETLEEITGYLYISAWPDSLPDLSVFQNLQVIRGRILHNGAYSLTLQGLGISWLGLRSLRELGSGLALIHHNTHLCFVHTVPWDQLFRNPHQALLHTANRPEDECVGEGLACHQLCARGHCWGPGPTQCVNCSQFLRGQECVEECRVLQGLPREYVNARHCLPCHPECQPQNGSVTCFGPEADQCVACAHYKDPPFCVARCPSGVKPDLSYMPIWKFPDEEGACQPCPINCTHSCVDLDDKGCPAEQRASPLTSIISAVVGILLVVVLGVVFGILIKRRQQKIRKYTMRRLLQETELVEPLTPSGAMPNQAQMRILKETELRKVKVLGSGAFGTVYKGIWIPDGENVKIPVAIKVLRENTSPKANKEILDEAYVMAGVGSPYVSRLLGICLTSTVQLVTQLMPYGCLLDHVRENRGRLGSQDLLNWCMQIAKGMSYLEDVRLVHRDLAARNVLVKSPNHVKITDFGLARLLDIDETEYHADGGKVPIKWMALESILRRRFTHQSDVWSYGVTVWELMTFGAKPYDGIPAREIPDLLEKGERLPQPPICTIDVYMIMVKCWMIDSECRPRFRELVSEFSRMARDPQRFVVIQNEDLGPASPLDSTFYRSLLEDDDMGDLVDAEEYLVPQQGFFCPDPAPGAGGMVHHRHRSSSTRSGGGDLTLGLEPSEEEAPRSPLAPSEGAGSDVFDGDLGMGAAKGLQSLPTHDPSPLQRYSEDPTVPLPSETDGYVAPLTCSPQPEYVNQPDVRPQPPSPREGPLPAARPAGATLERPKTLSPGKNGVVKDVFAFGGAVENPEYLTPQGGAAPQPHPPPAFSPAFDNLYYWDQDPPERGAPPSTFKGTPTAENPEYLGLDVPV
PostGolgi yeast: phenotypic screen on post-Golgi transport, primary screen; inhibition, % at 10 µM; post-Golgi transport phenotypic cell assay; 98,000 tested, 0.9% active; AID 739, 2007;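 also: yeast cells grown in 1536-well plates; yeast grown about 18 h at 30C before absorbance read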
Ecoli tolC: growth inhibitors of E. coli tolC mutant, primary screen, strain BW25113 ΔtolC::kan, 384-well. OD615. growth inhibition, % at 10 µM (by protocol). 65,000 tested, 2.2% active;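 active = growth inhibition at or above a cutoff equal to the mean over every tested compound plus 3 SD, cut at about 60% in these data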;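 also: growth measured after 20 h incubation at 37 °C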
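Assay system: tolC-deleted E. coli BW25113. Medium: kanamycin-containing LB broth (50 µg/mL). Dosing: 10 µM final, single dose. Timing: bacterial growth with compound for 20 h at 37 °C. Detection: A615 absorbance measurement. Read-out basis: growth inhibition in percent.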
E coli WT exp: growth inhibitors of wild-type E. coli, primary screen, strain BW25113, expanded library, OD600 | OD600 absorbance | growth inhibition, % at 100 µM | 98,000 tested, 0.15% active | AID 710, 2007;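 active = growth inhibition above about 50% at one test dose, limit read from the data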;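 also: growth measured after 20 h incubation at 37 °C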
PostGolgi ctrl: growth inhibition of yeast control strain, primary screen, counter-screen for post-Golgi transport modulator project. efflux-deficient yeast background strain, growth absorbance A615, 16 h. inhibition, % at 10 µM. 98,000 tested, 5% active. AID 738, 2007
* marks the source's active call; other numbers are inactive results; nt = no result shown. Rows were chosen to be rich in hits. Some 6.6% of all compounds tested hit in one or more screens of this group. Rule as the data show it, unless noted: active = inhibition above about 30%; inactive = the rest.

SMILES	HER2 expr 66K	PostGolgi yeast	Ecoli tolC	E coli WT exp	PostGolgi ctrl
Clc1ccc(COc2ccccn2)cc1Cl	nt	2.4	nt	8.0	-5.4
CCCN1CCN(C(=O)CCCn2c(C)c3cnn(-c4ccccc4)c(=O)c3c2C)CC1	78.5	-2.9	-4.0	3.0	30.8*
CCC1CCCCN1c1cc(C)nc2cc(-c3cccc(C)c3)nn12 (configuration not stated)	nt	-0.8	nt	-12.0	55.4*
CC1=C(C(=O)OC(C)C)C(c2c[nH]c3ccccc23)n2ncnc2N1 (configuration not stated)	74.9	1.7	99.4*	-4.0	3.3
COc1ccccc1C(CCN(Cc1cccs1)C(C)=O)c1ccco1 (configuration not stated)	82.7	0.3	47.5	1.0	38.5*
O=C(NCC(F)(F)F)N1CCOCC1	135.2	9.1	19.6	6.0	4.3
Cc1ccc(N(C(=O)C2CCCC2)C2C=CS(=O)(=O)C2)cc1 (configuration not stated)	nt	4.6	5.2	1.0	38.6*
CC(C)N(Cc1nc(-c2ccccc2)no1)S(=O)(=O)c1ccccc1	93.4	-3.8	34.9	-8.0	15.5
CCC(NC(=O)c1cccc(Cn2nc(C)c([N+](=O)[O-])c2C)c1)c1ccc(C(C)C)cc1 (configuration not stated)	nt	-3.3	nt	-10.0	-5.3
COc1cc(OC)cc(-c2nc(-c3cc4cc(C)ccc4nc3OC)no2)c1	53.1	15.4	-10.7	-8.0	7.7
COC(=O)C(C(=O)OC)N1C(=O)CCC1=O	116.1	6.6	-13.3	0.0	10.8
On1onc2c3cc(-c4ccccc4)nc3ccc21	40.9	96.3*	98.0*	42.0	94.2*
Cc1c(C(=O)N/N=C/c2ccccc2)sc(=S)n1C	nt	7.3	nt	-3.0	38.2*
Cc1cc(C(=O)CN2C(=O)c3cccc(N)c3C2=O)c(C)n1Cc1cccs1	nt	-6.1	nt	-7.0	12.6
Cc1ccc2[nH]c(=O)c(CN(Cc3ccc4c(c3)OCO4)Cc3nnnn3C3CCCC3)cc2c1	67.6	1.0	62.0*	-8.0	24.8
CCOCCCNC(=O)C(c1ccc(C)cc1)N(Cc1ccc2c(c1)OCO2)C(=O)c1cnccn1 (configuration not stated)	59.3	12.8	7.7	4.0	12.6
CCOC(=O)c1c(C#N)cnn1-c1ccc(C)cc1	nt	6.9	nt	-6.0	-1.2
O=C(CSCc1ccc(Cl)cc1)Nc1ccccc1C(=O)N1CCOCC1	nt	-1.2	nt	1.0	6.8
O=[N+]([O-])c1ccc2nc(SCc3ccccc3Cl)sc2c1	nt	6.0	nt	-10.0	12.0
Cc1cc(C)nc(NC(=O)CSc2nn(C)c(=S)s2)n1	114.2	39.8*	8.8	9.0	-5.5
CCOCCn1c(CN2CCOCC2)nc2c1c(=O)[nH]c(=O)n2C	84.9	4.9	-19.1	-2.0	24.5
O=C(Nc1cccc2nsnc12)c1ccc(-c2cccc(Cl)c2)o1	nt	-2.6	nt	-2.0	-3.0
O=S(=O)(c1ccc2ccccc2c1)N(CC(O)COCc1ccco1)c1ccccc1 (configuration not stated)	nt	20.1	nt	-2.0	30.9*
COc1cccc(/C=N/Nc2nc(Nc3ccccc3)nc(-n3nc(C)cc3C)n2)c1O	nt	-0.2	nt	-9.0	58.0*
O=C(NC1CCCC1)C1CCCN1C(=O)Nc1ccccc1 (configuration not stated)	63.1	11.9	-22.9	5.0	-3.9
SMILES	HER2 expr 66K	PostGolgi yeast	Ecoli tolC	E coli WT exp	PostGolgi ctrl
C=CCNC(=S)NNC(=O)CCC(O)CCCCC (configuration not stated)	nt	-5.2	nt	-1.0	-2.0
O=C(NCc1ccco1)C(Cc1ccccc1)N1C(=O)c2ccccc2C1=O (configuration not stated)	-20.3*	1.1	-11.2	0.0	10.4
Cc1cccc(NC(=O)c2ccc(NS(=O)(=O)c3c(C)noc3C)cc2)c1	104.3	20.3	44.5	-1.0	-2.2
CC(C)NC(=O)c1ccc2c(=O)n(C3CCCC3)c(=S)[nH]c2c1	100.9	3.0	-11.2	-5.0	-5.1
COCCCNC(=O)c1cccn2c(=O)c3cc4ccccc4cc3nc12	nt	22.5	nt	2.0	70.2*
CCCCc1ccc(Nc2ncnc3nc[nH]c23)cc1	90.8	-5.8	38.8	-1.0	60.1*
CCOC(=O)c1cnc2ccc(OCC)cc2c1N1CCN(c2ccccc2OC)CC1	nt	-0.5	nt	-17.0	59.4*
CCN(CC(=O)NCc1ccccn1)S(=O)(=O)c1ccc(Cl)cc1	nt	4.4	-12.8	6.0	27.3
COc1ccc(CCNC(=O)CSc2nc(N)c(C#N)c(-c3cccs3)c2C#N)cc1OC	1.8*	3.0	-0.4	-5.0	4.8
O=C(Nc1cnn(Cc2ccc(Cl)cc2Cl)c1)c1noc2c1CCCC2	99.4	-5.1	71.2*	-6.0	33.2*
Cc1cc(C)n(-c2nc3c(c(=O)[nH]c(=O)n3C)n2CCc2ccccc2)n1	91.4	-2.9	2.1	4.0	55.9*
CCOC(=O)c1cccc(NC(=O)Nc2cc(OC)ccc2OC)c1	76.2	-4.7	82.8*	4.0	3.1
O=C(N/N=C/c1ccc(Cl)cc1)c1sccc1OCc1ccc(F)cc1	nt	5.0	nt	-9.0	27.3
Cc1ccc(-c2nc3cnccn3c2Nc2c(C)cccc2C)o1	nt	-6.6	nt	11.0	9.8
CCOC(=O)c1ccc(NC(=O)c2nn(C)cc2Br)cc1	85.8	0.8	-4.7	-4.0	35.2*
COc1ccc(Cl)cc1NC(=O)C(C)N1CCN(C/C=C/c2ccccc2)CC1 (configuration not stated)	nt	64.8*	nt	-8.0	18.9
S=c1[nH]c2cc(Cl)ccc2s1	nt	2.0	nt	53.0*	15.0
Cc1cc(NC(=O)CCSc2nc(-c3ccco3)cc(C(F)(F)F)n2)no1	nt	-3.1	nt	-7.0	7.1
Cc1c(NC(=O)Nc2ccc(Cl)c(Cl)c2)c(=O)n(-c2ccccc2)n1C	106.0	-1.4	100.0*	13.0	12.2
CC(C)Sc1nc2c(c(=O)[nH]c(=O)n2C)n1CCc1ccccc1	99.2	-0.7	5.2	-21.0	31.2*
CCc1ccc2[nH]c(=O)c(CN(Cc3nnnn3C3CCCC3)C3CCCCC3)cc2c1	13.3	-1.1	48.3	-7.0	16.1
CCOC(=O)N1CCN(S(=O)(=O)c2ccc(OCC)c3ccccc23)CC1	73.8	-18.6	64.8*	-13.0	18.9
COc1ccc(-c2nc(C#N)c(N3CCCCCC3)o2)cc1	84.9	23.0	47.4	-5.0	20.1
Cc1cccc(-c2nnc3n2N=C(c2ccccc2)CS3)c1	173.9	-10.6	10.1	-2.0	38.1*
O=C(c1ccc2c(c1)OCO2)N(Cc1ccco1)C1(C(=O)NC2CCCCC2)CCCCC1	nt	4.7	nt	-12.0	12.8
SMILES	HER2 expr 66K	PostGolgi yeast	Ecoli tolC	E coli WT exp	PostGolgi ctrl
Cn1c(N)c(C(=O)COC(=O)Cn2cc(C(F)(F)F)ccc2=O)c(=O)n(C)c1=O	114.4	-4.9	-7.7	2.0	15.5
CC(C)c1noc2ncc(C(=O)c3cc(Cl)cc(Cl)c3O)cc12	nt	-13.1	nt	0.0	12.3
O=C1CC(Cc2ccccc2)C(=O)N1CCCn1ccnc1 (configuration not stated)	nt	9.8	nt	0.0	2.4
COc1ccc(C(=O)N2c3ccc(F)cc3CCC2C)cc1OC (configuration not stated)	103.0	7.2	22.4	-15.0	37.5*
c1ccc(-c2nc(-c3ccncc3)no2)cc1	73.0	4.0	16.3	6.0	10.0
O=C(N/N=C/c1ccc(F)cc1)c1cc(-c2ccco2)nc2ccccc12	nt	-10.7	nt	-9.0	5.5
